Screening results (PubChem)
PAFAH1B2 FP inh: inhibitors of human PAFAH1B2. P68402. recombinant PAFAH1B2, FP-rhodamine activity probe, fluorescence polarization. inhibition, % at 3.39 µM. actives 1.2% (n = 340,000);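 active means inhibition above the mean of all tested compounds plus 3 SD, cut at about 24% in these data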
PAFAH1B3 FP inh: blocks human PAF acetylhydrolase 1B catalytic subunit 3 | recombinant PAFAH1B3, FP-rhodamine probe, fluorescence polarization | inhibition, % at 3.39 µM | actives 0.28% (n = 340,000);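 active means inhibition above the screen-wide average of all tested compounds plus 3 SD, cut at about 25% in these data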
Target sequence (Q15102 whole entry, looked up): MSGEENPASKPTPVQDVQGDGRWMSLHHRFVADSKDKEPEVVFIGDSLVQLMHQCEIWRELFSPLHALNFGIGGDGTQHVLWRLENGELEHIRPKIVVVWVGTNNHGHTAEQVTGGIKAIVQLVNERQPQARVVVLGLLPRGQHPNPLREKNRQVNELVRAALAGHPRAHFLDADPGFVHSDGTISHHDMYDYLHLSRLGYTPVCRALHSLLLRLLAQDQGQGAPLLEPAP
HTRA1 inh: inhibitors of human serine peptidase HTRA1; Q92743; recombinant HTRA1, FP-rhodamine activity-based probe, fluorescence polarization; inhibition, % at 5.96 µM; actives 0.5% (n = 340,000); in the data active means inhibition above about 36%
pPAFAH FP inh: pPAFAH (human) enzyme inhibition | recombinant pPAFAH, FP-rhodamine probe fluorescence polarization | inhibition, % at 3.39 µM | actives 1.5% (n = 330,000) | AID 463082;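 active means inhibition above the mean inhibition across the screen plus 3 SD, cut at about 25% in these data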;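 further: inhibitors block binding of the rhodamine activity-based probe so polarization drops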
Target sequence (Q13093 whole entry, looked up): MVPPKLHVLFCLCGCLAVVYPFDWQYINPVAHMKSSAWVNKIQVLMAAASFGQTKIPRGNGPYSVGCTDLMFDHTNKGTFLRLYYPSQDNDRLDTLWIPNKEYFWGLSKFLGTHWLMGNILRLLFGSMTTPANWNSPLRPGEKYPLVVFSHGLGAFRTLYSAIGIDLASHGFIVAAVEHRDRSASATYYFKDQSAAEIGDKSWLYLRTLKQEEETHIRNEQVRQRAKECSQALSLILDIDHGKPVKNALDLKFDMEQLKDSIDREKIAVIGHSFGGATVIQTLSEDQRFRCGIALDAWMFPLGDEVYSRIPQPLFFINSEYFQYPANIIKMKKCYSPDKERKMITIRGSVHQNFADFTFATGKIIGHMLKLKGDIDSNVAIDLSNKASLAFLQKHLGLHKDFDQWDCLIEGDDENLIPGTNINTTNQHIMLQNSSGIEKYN
mABHD4 FP: inhibitors of mouse ABHD4; Q8VD66; purified mABHD4, FP-Rh probe fluorescence polarization; inhibition, % at 8.92 µM; actives 0.54% (n = 370,000); AID 720543;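 active means inhibition exceeding the mean over every tested compound plus 3 SD, cut at about 30% in these data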
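assay system = mABHD4 protein | compound dosing = single nominal dose of 8.92 µM, 0.89% DMSO final | read-out basis = percent inhibition of probe binding, normalized to plate controls | schedule = Enzyme–compound pre-incubation 45 min, then probe 60 min, both 25 °C | detection = fluorescence polarization, excitation 525 nm, emission 598 nm, BODIPY TMR filters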
PAFAH2 inh: inhibitors of human PAFAH2; actives 0.99% (n = 340,000); AID 492956; recombinant PAFAH2, FP-rhodamine activity probe, fluorescence polarization; Q99487; inhibition, % at 3.39 µM;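 active means inhibition above the mean over all tested compounds plus 3 SD, cut at about 30% in these data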;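 further: inhibitors block probe labeling of enzyme so polarization drops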
ABHD4 confirm: confirmation of mouse ABHD4 inhibitors | shares compounds with mABHD4 FP | actives 55% (n = 1,800) | inhibition, % at 8.92 µM | purified mABHD4, FP-Rh probe fluorescence polarization | AID 720658;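 active means mean inhibition across replicates above the hit cutoff set in the primary screen, cut at about 30% in these data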
A number is an active result; . = inactive; / = not tested or not shown. A selection: hits, their analogues and other compounds. The true share with any hit is near 2.8%.

SMILES	PAFAH1B2 FP inh	PAFAH1B3 FP inh	HTRA1 inh	pPAFAH FP inh	mABHD4 FP	PAFAH2 inh	ABHD4 confirm
C=CCn1c(SCC(=O)c2ccc(-c3ccccc3)cc2)nnc1-c1ccc(OC)cc1	/	/	/	/	.	/	/
Cc1nnc(NS(=O)(=O)c2ccc(N=Nc3ccc(N)nc3N)cc2)s1	.	.	.	/	58	.	34
COc1ccccc1CCC[C@H](CCS(=O)(=O)C(C)C)CC1CCCCC1	/	/	/	/	.	/	/
Cc1ccc(S(=O)(=O)Oc2ccc(/C=N/N=C3/NC(=O)C(CC(=O)O)S3)cc2)cc1 (stereo unspecified)	/	/	/	/	.	/	/
COc1ccc(/C=C/C(=O)OCC(=O)Nc2ccc(Cl)cn2)cc1	.	.	.	.	.	.	/
Cc1ccc(NC(=O)c2cc3ccccc3cc2O)cc1	.	.	.	.	.	.	/
O=C1SC(SCc2ccccc2)=N/C1=C\c1ccco1	.	.	.	33	30	.	.
O=C(c1ccco1)N1CCN(c2ccc(Cl)c(Cl)c2)CC1	.	.	.	.	.	.	/
COC(=O)[C@]12C[C@H](CC(=O)N3CCN(C(=O)C4CC4)CC3)C(=O)N(Cc3ccc(Cl)cc3Cl)C1=C[C@H](C(C)(C)C)O[C@@H]2C	/	/	/	/	.	/	/
Cc1ccc(Cn2cc(COC(=O)N3CCOCC3)nn2)cc1	/	/	/	/	.	/	/
COc1ccc(C(=O)OCCCN(C)C2CN(Cc3cn(Cc4cccc(F)c4)nn3)S(=O)(=O)C2)cc1OC (stereo unspecified)	/	/	/	/	.	/	/
O=C(N[C@H](Cc1ccccc1)C(=O)NCCN1CCOCC1)[C@H]1O[C@@H](n2ccc(=O)[nH]c2=O)[C@H](O)[C@@H]1O	/	/	/	/	.	/	/
Brc1cccc(Cn2ccc3ccc(-c4ccc5ccn(Cc6cccc(Br)c6)c5c4)cc32)c1	/	/	/	/	.	/	/
O=c1c(-c2cccc3ccccc23)[n+]([O-])c2ccccc2n1O	.	.	.	.	49	.	.
CCc1nc2ccc(C(=O)Nc3cc(-c4ccccc4)ccc3OC)cn2c1N(CC)Cc1cccc(Br)c1	/	/	/	/	31	/	.
COC(=O)[C@]12C[C@H](CC(=O)NCc3cccc(C(F)(F)F)c3)C(=O)N(Cc3ccccc3)C1=C[C@H](C(C)C)O[C@@H]2C1CC1	/	/	/	/	.	/	/
N=C1S/C(=C\c2ccc(-c3ccccc3C(=O)O)o2)C(=O)N1c1ccc2c(c1)OCO2	.	.	.	/	49.0	.	62.8
Cc1ccc(NS(=O)(=O)c2c(C(=O)N3CCOCC3)c(C)n(C)c2C)cc1C	.	.	.	.	.	.	/
CCOc1ccc(N=Nc2c(=O)[nH]n3c(=O)c4c([nH]c23)CCCC4)cc1	.	.	.	.	.	.	/
COc1ccc(CC(=O)Nc2ccc(S(=O)(=O)Nc3cc(C)on3)cc2)cc1OC	.	.	.	.	.	.	/
Cc1ccc(CNc2ccc(N3CCOCC3)cc2)cc1	.	.	.	.	.	.	/
CCCC/C=C1/[C@H](c2ccccc2)N(C)C2=N[C@@H](c3ccccc3)CC(=O)N21	/	/	/	/	.	/	/
Nc1cc2c(cc1[N+](=O)[O-])-c1ccccc1C2=NO	.	.	.	/	49	.	.
CCc1ccc(S(=O)(=O)Nc2ccc(-c3ccc4nnc(C)n4n3)cc2)s1	.	.	.	.	.	.	/
F[B-](F)(F)COCc1ccccc1Br	.	.	.	/	80.0	.	70.4
SMILES	PAFAH1B2 FP inh	PAFAH1B3 FP inh	HTRA1 inh	pPAFAH FP inh	mABHD4 FP	PAFAH2 inh	ABHD4 confirm
O=C(O)c1ccc(Nc2cccc(F)c2)c([N+](=O)[O-])c1	.	.	.	.	.	.	/
CC(=NNC(=S)SCc1ccccc1)c1ccccn1	.	.	.	/	56	.	.
Cc1cc(C)cc(OC[C@@H](O)CN2CCC(C(O)(c3ccccc3)c3ccccc3)CC2)c1	/	/	/	/	.	/	/
CC(Nn1cnnc1)c1cc(Cl)ccc1O (stereo unspecified)	.	.	.	.	.	.	/
O=C(c1cccc(F)c1F)N(Cc1ccccn1)CC1CCCO1 (stereo unspecified)	/	/	/	/	.	/	/
O=C(CCN1C(=O)C2C3C=CC(C3)C2C1=O)NC1CCCCC1 (stereo unspecified)	.	.	.	.	88	.	.
Cc1nn(-c2cccc(Cl)c2)c2c1C(c1ccncc1)C(C#N)=C(N)O2 (stereo unspecified)	.	.	.	.	48	.	50
CC(COc1ccc([N+](=O)[O-])cc1Cl)CN1CCC(C(O)(c2ccccc2)c2ccccc2)CC1 (stereo unspecified)	/	/	/	/	.	/	/
CCCCCCCCN1[C@@H](CC(=O)OC)c2cc(F)ccc2S1(=O)=O	.	.	.	.	.	.	/
Cc1nc2nc(C)n(CCN3CCOCC3)c(=O)c2c(-c2cccc([N+](=O)[O-])c2)c1C(=O)CCCCCCCCCCN1CCC(c2ccccc2)(c2ccccc2)CC1	.	.	.	/	30	.	39
COC1=C(OC)C(=O)C(Sc2ccc3ccccc3c2)=CC1=O	.	.	.	/	57	.	102
COc1ccc(C)cc1NC(=O)CN1CCN(S(=O)(=O)c2ccc(C(C)C)cc2)CC1	.	.	.	.	.	.	/
CCN(CC)C(=O)c1sc2nc(Cc3ccccc3)[nH]c(=O)c2c1C	.	.	.	.	37	.	40
COC(=O)C1CN(C2CCCC2)CCS(=O)(=O)N1Cc1ccc(C)cc1 (stereo unspecified)	/	/	/	/	.	/	/
CCCCOCCCNC(=O)C[C@H]1C[C@@]2(C(=O)OC)C(=C[C@H](COCc3ccccc3)O[C@@H]2C)N(Cc2ccc(Cl)cc2Cl)C1=O	/	/	/	/	.	/	/
Cc1ccc(-c2cc(NC(=O)Cc3c(C)[nH]c4ccccc34)ccc2Nc2cccnc2)cc1	/	/	/	/	32.3	/	37.1
Nc1ccc2nc3c(=O)n(C4CCCCC4)c(=O)[nH]c3nc2c1	.	.	.	26	43	.	41
CNC(=O)c1ccc(-c2sc3nc(N4CCOCC4)c4c(c3c2N)CCCC4)o1	.	.	.	27	32	.	.
N#Cc1ccc(CSc2nnc(NC(=O)C3CC(=O)N(c4ccc5c(c4)OCCO5)C3)s2)cc1 (stereo unspecified)	.	.	.	.	/	.	/
CCOC(=O)N1CCc2cc(OC)c(OC)c3c2c1cc1cc(OC)c(OC)cc13	.	.	.	/	63	.	69
N#Cc1c(-c2ccccc2Cl)noc1/C=C/Nc1ccc(C(=O)O)cc1	.	.	.	.	.	.	/
Cc1ccccc1NC(=O)Nc1ccc2c(c1)C(=O)N(C)[C@H]1CC[C@H](CC(=O)NCC3CC3)O[C@@H]1CO2	/	/	/	/	.	/	/
Nc1ncnc2c1CN(Cc1ccccc1)CC2	.	.	.	/	72	.	.
C=CCN1C/C(=C/c2ccccc2)N2C(=O)CC(c3ccccc3)N=C12 (stereo unspecified)	/	/	/	/	.	/	/
O=C(COc1ccc2c(-c3ccccc3)cc(=O)oc2c1)NCC1CCC(C(=O)O)CC1 (stereo unspecified)	.	.	.	.	40	.	42
SMILES	PAFAH1B2 FP inh	PAFAH1B3 FP inh	HTRA1 inh	pPAFAH FP inh	mABHD4 FP	PAFAH2 inh	ABHD4 confirm
COc1cc(-c2csc(C)n2)ccc1O	.	.	.	.	.	.	/
Cc1ccccc1C(=O)N(C)[C@H]1C[C@H]2c3[nH]c4c(-c5ccccc5)cccc4c3CCN2C[C@H]1[C@H](C)O	/	/	/	/	.	/	/
Cc1cc(NC(=O)CSc2nnnn2C)n(-c2ccccc2)n1	.	.	.	.	56	.	.
c1ccc(CSc2nnnn2-c2ccccc2)cc1	.	.	.	.	.	.	/
CCc1nc2ccc(C(=O)NCCc3ccc(OC)c(OC)c3)cc2nc1CC	.	.	.	.	.	.	/
O=C(O)CCCCCn1c(SCC(=O)c2ccc(O)c(O)c2)nc2ccsc2c1=O	.	.	.	.	34	.	36
